Source: ChEMBL document CHEMBL1159074, “Inhibitory effect of novel tetrahydropyrimidine-2(1H)-thiones on melanogenesis” (Bioorg Med Chem, 2010)
Active and inactive are the calls of the source. No cut-off for these calls is given here.

Key:
B16 [1] = test: Inhibition of alpha-MSH-induced melanin production in mouse B16 cells at 10 uM after 72 hrs; type: functional; settings: B16, 72 h
Method in brief: (§1)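 B16 melanoma cells (ATCC CRL6323) were seeded at 2.5 × 10³ per well and kept at 37 °C under 5% CO₂. They were stimulated with α-MSH for 72 h with compound present. Melanin released into the medium was read by absorbance at 405 nm against a synthetic melanin standard. % inhibition at 10 µM and IC₅₀ are means of 3–5 separate experiments.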

B16 [2] = test: Inhibition of alpha-MSH-induced melanin production in mouse B16 cells after 72 hrs; type: functional, cell-based; settings: B16, 72 h; method in brief: as §1
B16 [3] = test: Toxicity in alpha-MSH-induced mouse B16 cells assessed as effect on cell viability after 48 hrs by MTT assay; type: cell-based; settings: b16, 48 h
[4] = biological target: T1, Tyrosinase (Mus musculus) (UniProt P11344); test: Inhibition of cell free tyrosinase in alpha-MSH-induced mouse B16 cells assessed as effect on Dopa oxidation by spectrophotometry
T1 sequence (whole entry): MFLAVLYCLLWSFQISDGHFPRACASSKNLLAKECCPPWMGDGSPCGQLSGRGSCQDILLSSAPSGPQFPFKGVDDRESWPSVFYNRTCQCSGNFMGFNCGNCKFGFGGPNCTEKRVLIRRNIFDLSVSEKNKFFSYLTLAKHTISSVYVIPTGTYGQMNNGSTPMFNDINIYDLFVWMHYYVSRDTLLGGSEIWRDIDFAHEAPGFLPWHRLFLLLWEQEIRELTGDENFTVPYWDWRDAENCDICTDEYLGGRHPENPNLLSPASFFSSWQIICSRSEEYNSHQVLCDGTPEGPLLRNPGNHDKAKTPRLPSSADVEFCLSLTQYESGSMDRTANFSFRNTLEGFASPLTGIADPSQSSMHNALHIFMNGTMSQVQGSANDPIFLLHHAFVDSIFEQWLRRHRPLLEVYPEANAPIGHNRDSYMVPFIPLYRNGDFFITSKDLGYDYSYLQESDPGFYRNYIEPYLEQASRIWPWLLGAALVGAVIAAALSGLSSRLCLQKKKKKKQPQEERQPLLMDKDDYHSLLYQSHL
Method in brief: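 Cell-free tyrosinase came from B16 cells stimulated with α-MSH (10 nM). Cells were sonicated on ice in 50 mM sodium phosphate pH 6.8 with 1% Triton X-100 and 1 mM PMSF. The supernatant was dialysed and diluted to 80,000 U/mg protein. Dopa (5 mM), sample and enzyme were mixed in 50 mM phosphate pH 6.8. Dopa oxidation velocity was read spectrophotometrically.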

B16 [5] = test: Inhibition of tyrosinase protein biosynthesis in alpha-MSH-induced mouse B16 cells after 48 hrs by Western blot; type: functional, cell-based
Method in brief: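 B16 cells were stimulated with α-MSH (10 nM) for 48 h with compound present. They were lysed in Tris/NaCl buffer (0.1% SDS, 1% NP-40, protease inhibitors, pH 7.4). Blots were probed overnight at 4 °C with anti-tyrosinase (1:1000), with GAPDH (1:5000) as internal control, then with HRP-conjugated secondary antibody.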

SMILES | IC50 (B16 [2]) | inhibition [4] | inhibition at 10 µM (B16 [1]) | Activity (B16 [3]) | inhibition (B16 [5])
CC(C)(C)c1ccc(CN2CCCNC2=S)cc1 | 0.8 µM | inactive | > 100% | Non-toxic | Active
S=C1NCCN1CCc1ccccc1 | > 10 µM | – | 40% | – | –
O=C1NCCN1CCCc1ccccc1 | > 10 µM | – | 10% | – | –
S=C1NCCCN1CCc1ccccc1 | 2.9 µM | – | 93% | – | –
OC[C@H]1O[C@@H](Oc2ccc(O)cc2)[C@H](O)[C@@H](O)[C@@H]1O [ARBUTIN] | – | – | > 100% | – | –
S=C1NCCN1Cc1ccc(Cl)cc1 | 4.3 µM | – | 79% | – | –
O=C1NCCN1Cc1ccccc1 | > 10 µM | – | 7% | – | –
S=C1NCCN1CCCc1ccccc1 | 4.2 µM | – | 63% | – | –
S=C1NCCCN1Cc1ccccc1 | > 10 µM | – | 42% | – | –
O=C1NCCN1CCc1ccccc1 | > 10 µM | – | 15% | – | –
S=C1NCCN1Cc1ccccc1 | > 10 µM | – | 35% | – | –
Cc1ccc(CN2CCCNC2=S)cc1 | 5.1 µM | – | 80% | – | –
COc1ccc(CN2CCCNC2=S)cc1 | 6.1 µM | – | 60% | – | –
S=C1NCCCN1Cc1ccc(Cl)cc1 | 2.4 µM | – | > 100% | – | –
COc1ccc(CN2CCNC2=S)cc1 | > 10 µM | – | 31% | – | –
Cc1ccc(CN2CCNC2=S)cc1 | 4.8 µM | – | 64% | – | –
S=C1NCCCN1CCCc1ccccc1 | 2.1 µM | – | > 100% | – | –
O=C1NCCCN1CCCc1ccccc1 | > 10 µM | – | 10% | – | –
O=C1NCCCN1CCc1ccccc1 | > 10 µM | – | 10% | – | –

More lines, main results first:

IC50 (B16 [2]) | inhibition [4] | SMILES | inhibition at 10 µM (B16 [1]) | Activity (B16 [3]) | inhibition (B16 [5])
> 10 µM | – | Cc1ccc(CN2CCCNC2=O)cc1 | 5% | – | –
> 10 µM | – | COc1ccc(CN2CCCNC2=O)cc1 | 20% | – | –
> 10 µM | – | COc1ccc(CN2CCNC2=O)cc1 | 13% | – | –
> 10 µM | – | Cc1ccc(CN2CCNC2=O)cc1 | 14% | – | –
> 10 µM | – | O=C1NCCCN1Cc1ccccc1 | 0% | – | –
> 10 µM | – | CCc1ccc(CN2CCCNC2=O)cc1 | 29% | – | –
> 10 µM | – | O=C1NCCN1Cc1ccc(Cl)cc1 | 10% | – | –
> 10 µM | – | CC(C)(C)c1ccc(CN2CCCNC2=O)cc1 | 30% | – | –
1.3 µM | – | CCc1ccc(CN2CCCNC2=S)cc1 | > 100% | – | –
> 10 µM | – | O=C1NCCCN1Cc1ccc(Cl)cc1 | 26% | – | –
